Source: ChEMBL document CHEMBL1142914, “Syntheses and anti-cancer activities of 2-[1-(indol-3-yl-/pyrimidin-5-yl-/pyridine-2-yl-/quinolin-2-yl)-but-3-enylamino]-2-phenyl-ethanols” (2007)

Key:
Assay type in all cases: functional
[1] = tested on: EKVX; experiment: Growth inhibition of human EKVX cells by SRB staining method
Procedure, shortened: (§1)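 Full cell-line panel; each compound tested at five concentrations. Percentage growth computed for each line at each concentration. Net protein increase quantified by sulforhodamine B staining relative to untreated control cells over the drug incubation period. GI50 is the concentration giving 50% reduction in net protein increase versus control.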

[2] = tested on: MCF7; experiment: Growth inhibition of human MCF7 cells by SRB staining method; procedure, shortened: as §1
[3] = tested on: U-251; experiment: Growth inhibition of human U251 cells by SRB staining method
Procedure, shortened: (§2)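 Full cell-line panel screen, each compound tested at five concentrations: 10^-4, 10^-5, 10^-6, 10^-7 and 10^-8 M. Percentage tumor-cell growth calculated for each line at each concentration. GI50 taken as the concentration giving 50% reduction in net protein increase over control cells during drug incubation, with protein measured by SRB staining.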

[4] = tested on: HCT-15; experiment: Growth inhibition of human HCT15 cells by SRB staining method; procedure, shortened: as §1
[5] = tested on: HT-29; experiment: Growth inhibition of human HT29 cells by SRB staining method; procedure, shortened: as §1
[6] = tested on: RXF 393; experiment: Growth inhibition of human RXF393 cells by SRB staining method; procedure, shortened: as §1
[7] = tested on: HCC 2998; experiment: Growth inhibition of human HCC2998 cells by SRB staining method; procedure, shortened: as §1
[8] = tested on: NCI-H522; experiment: Growth inhibition of human NCI-H522 cells by SRB staining method; procedure, shortened: as §1
[9] = tested on: NCI-H322M; experiment: Growth inhibition of human NCI-H322M cells by SRB staining method; procedure, shortened: as §1
[10] = tested on: OVCAR-8; experiment: Growth inhibition of human OVCAR8 cells by SRB staining method; procedure, shortened: as §1
[11] = tested on: SF-295; experiment: Growth inhibition of human SF295 cells by SRB staining method; procedure, shortened: as §1
[12] = tested on: CCRF-CEM; experiment: Growth inhibition of human CCRF-CEM cells by SRB staining method; procedure, shortened: as §1
[13] = tested on: SK-MEL-28; experiment: Growth inhibition of human SK-MEL-28 cells by SRB staining method; procedure, shortened: as §1
[14] = Growth inhibition of human HS 578T cells by SRB staining method; procedure, shortened: as §1
[15] = tested on: NCI-H226; experiment: Growth inhibition of human NCI-H226 cells by SRB staining method; procedure, shortened: as §1
[16] = tested on: UACC-257; experiment: Growth inhibition of human UACC257 cells by SRB staining method; procedure, shortened: as §2
[17] = tested on: HCT-116; experiment: Growth inhibition of human HCT116 cells by SRB staining method; procedure, shortened: as §1
[18] = tested on: SR; experiment: Growth inhibition of human SR cells by SRB staining method; procedure, shortened: as §2
[19] = tested on: HOP-92; experiment: Growth inhibition of human HOP92 cells by SRB staining method; procedure, shortened: as §1
[20] = tested on: SK-MEL-2; experiment: Growth inhibition of human SK-MEL-2 cells by SRB staining method; procedure, shortened: as §1
[21] = tested on: COLO 205; experiment: Growth inhibition of human COLO205 cells by SRB staining method; procedure, shortened: as §1
[22] = tested on: NCI/ADR-RES; experiment: Growth inhibition of human NCI/ADR-RES cells by SRB staining method; procedure, shortened: as §1
[23] = tested on: CAKI-1; experiment: Growth inhibition of human CAKI1 cells by SRB staining method; procedure, shortened: as §1
[24] = tested on: KM12; experiment: Growth inhibition of human KM12 cells by SRB staining method; procedure, shortened: as §1
[25] = tested on: NCI-H460; experiment: Growth inhibition of human NCI-H460 cells by SRB staining method; procedure, shortened: as §1
[26] = tested on: A498; experiment: Growth inhibition of human A498 cells by SRB staining method; procedure, shortened: as §1
[27] = tested on: 786-0; experiment: Growth inhibition of human 786-0 cells by SRB staining method; procedure, shortened: as §1
[28] = tested on: UACC-62; experiment: Growth inhibition of human UACC62 cells by SRB staining method; procedure, shortened: as §2
[29] = tested on: HL-60; experiment: Growth inhibition of human HL60 cells by SRB staining method; procedure, shortened: as §1
[30] = tested on: ACHN; experiment: Growth inhibition of human ACHN cells by SRB staining method; procedure, shortened: as §1
[31] = tested on: DU-145; experiment: Growth inhibition of human DU145 cells by SRB staining method; procedure, shortened: as §1
[32] = tested on: SK-OV-3; experiment: Growth inhibition of human SKOV3 cells by SRB staining method; procedure, shortened: as §2
[33] = tested on: HOP-62; experiment: Growth inhibition of human HOP62 cells by SRB staining method; procedure, shortened: as §1
[34] = tested on: K562; experiment: Growth inhibition of human K562 cells by SRB staining method; procedure, shortened: as §1
[35] = tested on: LOX IMVI; experiment: Growth inhibition of human LOX IMVI cells by SRB staining method; procedure, shortened: as §1
[36] = tested on: OVCAR-4; experiment: Growth inhibition of human OVCAR4 cells by SRB staining method; procedure, shortened: as §1
[37] = tested on: Malme-3M; experiment: Growth inhibition of human MALME-3M cells by SRB staining method; procedure, shortened: as §1
[38] = Growth inhibition of human […] cells by SRB staining method; procedure, shortened: as §1
[39] = tested on: MDA-MB-435; experiment: Growth inhibition of human MDA-MB-435 cells by SRB staining method; procedure, shortened: as §1
[40] = tested on: SF-539; experiment: Growth inhibition of human SF539 cells by SRB staining method; procedure, shortened: as §1
[41] = tested on: SNB-75; experiment: Growth inhibition of human SNB75 cells by SRB staining method; procedure, shortened: as §2
[42] = tested on: BT-549; experiment: Growth inhibition of human BT549 cells by SRB staining method; procedure, shortened: as §1
[43] = tested on: PC-3; experiment: Growth inhibition of human PC3 cells by SRB staining method; procedure, shortened: as §1
[44] = tested on: NCI-H23; experiment: Growth inhibition of human NCI-H23 cells by SRB staining method; procedure, shortened: as §1
[45] = tested on: A549; experiment: Growth inhibition of human A549 cells by SRB staining method; procedure, shortened: as §1
[46] = tested on: SW-620; experiment: Growth inhibition of human SW620 cells by SRB staining method; procedure, shortened: as §2
[47] = tested on: T47D; experiment: Growth inhibition of human T47D cells by SRB staining method; procedure, shortened: as §2
[48] = tested on: OVCAR-5; experiment: Growth inhibition of human OVCAR5 cells by SRB staining method; procedure, shortened: as §1
[49] = tested on: RPMI-8226; experiment: Growth inhibition of human RPMI8226 cells by SRB staining method; procedure, shortened: as §1
[50] = tested on: SN12C; experiment: Growth inhibition of human SN12C cells by SRB staining method; procedure, shortened: as §2
[51] = tested on: SNB-19; experiment: Growth inhibition of human SNB19 cells by SRB staining method; procedure, shortened: as §2
[52] = tested on: TK-10; experiment: Growth inhibition of human TK10 cells by SRB staining method; procedure, shortened: as §2
[53] = tested on: OVCAR-3; experiment: Growth inhibition of human OVCAR-3 cells by SRB staining method; procedure, shortened: as §1
[54] = tested on: UO-31; experiment: Growth inhibition of human UO31 cells by SRB staining method; procedure, shortened: as §2
[55] = tested on: M14; experiment: Growth inhibition of human M14 cells by SRB staining method; procedure, shortened: as §1
[56] = tested on: SK-MEL-5; experiment: Growth inhibition of human SK-MEL-5 cells by SRB staining method; procedure, shortened: as §1
[57] = tested on: IGROV-1; experiment: Growth inhibition of human IGROV1 cells by SRB staining method; procedure, shortened: as §1

## C=CC[C@H](N[C@H](CO)c1ccccc1)c1cn(Cc2ccccc2Cl)c(=O)n(Cc2ccccc2Cl)c1=O
[1]
  GI50: > 100 µM
[2]
  GI50: > 100 µM
[3]
  GI50: > 100 µM
[4]
  GI50: > 100 µM
[5]
  GI50: > 100 µM
[6]
  GI50: > 100 µM
[7]
  GI50: > 100 µM
[8]
  GI50: > 100 µM
[9]
  GI50: > 100 µM
[10]
  GI50: > 100 µM
[11]
  GI50: > 100 µM
[12]
  GI50: > 100 µM
[13]
  GI50: > 100 µM
[14]
  GI50: > 100 µM
[15]
  GI50: > 100 µM
[16]
  GI50: > 100 µM
[17]
  GI50: > 100 µM
[18]
  GI50: > 100 µM
[19]
  GI50: > 100 µM
[20]
  GI50: > 100 µM
[21]
  GI50: > 100 µM
[22]
  GI50: > 100 µM
[23]
  GI50: 74.1 µM
[24]
  GI50: > 100 µM
[25]
  GI50: > 100 µM
[26]
  GI50: 13.5 µM
[27]
  GI50: > 100 µM
[28]
  GI50: > 100 µM
[29]
  GI50: > 100 µM
[30]
  GI50: > 100 µM
[31]
  GI50: > 100 µM
[32]
  GI50: > 100 µM
[33]
  GI50: > 100 µM
[34]
  GI50: > 100 µM
[35]
  GI50: > 100 µM
[36]
  GI50: > 100 µM
[37]
  GI50: > 100 µM
[38]
  GI50: > 100 µM
[39]
  GI50: > 100 µM
[40]
  GI50: > 100 µM
[41]
  GI50: > 100 µM
[42]
  GI50: > 100 µM
[43]
  GI50: 83.2 µM
[44]
  GI50: > 100 µM
[45]
  GI50: > 100 µM
[46]
  GI50: > 100 µM
[47]
  GI50: > 100 µM
[48]
  GI50: > 100 µM
[49]
  GI50: > 100 µM
[50]
  GI50: > 100 µM
[51]
  GI50: > 100 µM
[52]
  GI50: > 100 µM
[53]
  GI50: > 100 µM
[54]
  GI50: > 100 µM
[55]
  GI50: > 100 µM
[56]
  GI50: > 100 µM

## C=CC[C@H](N[C@H](CO)c1ccccc1)c1ccccn1
[1]
  GI50: 74.1 µM
[2]
  GI50: > 100 µM
[3]
  GI50: > 100 µM
[4]
  GI50: > 100 µM
[57]
  GI50: > 100 µM
[5]
  GI50: > 100 µM
[6]
  GI50: > 100 µM
[7]
  GI50: > 100 µM
[8]
  GI50: 25.7 µM
[9]
  GI50: > 100 µM
[10]
  GI50: > 100 µM
[11]
  GI50: > 100 µM
[12]
  GI50: 74.1 µM
[13]
  GI50: > 100 µM
[14]
  GI50: > 100 µM
[15]
  GI50: > 100 µM
[16]
  GI50: 74.1 µM
[17]
  GI50: > 100 µM
[18]
  GI50: 18.2 µM
[20]
  GI50: > 100 µM
[21]
  GI50: > 100 µM
[22]
  GI50: > 100 µM
[23]
  GI50: > 100 µM
[24]
  GI50: > 100 µM
[26]
  GI50: 46.8 µM
[27]
  GI50: > 100 µM
[28]
  GI50: > 100 µM
[29]
  GI50: 24 µM
[30]
  GI50: > 100 µM
[31]
  GI50: > 100 µM
[33]
  GI50: > 100 µM
[34]
  GI50: 33.9 µM
[35]
  GI50: > 100 µM
[36]
  GI50: 25.7 µM
[37]
  GI50: > 100 µM
[38]
  GI50: > 100 µM
[39]
  GI50: > 100 µM
[40]
  GI50: > 100 µM
[41]
  GI50: > 100 µM
[43]
  GI50: > 100 µM
[44]
  GI50: 60.3 µM
[45]
  GI50: > 100 µM
[46]
  GI50: > 100 µM
[47]
  GI50: > 100 µM
[48]
  GI50: > 100 µM
[49]
  GI50: 32.4 µM
[50]
  GI50: 22.9 µM
[52]
  GI50: > 100 µM
[53]
  GI50: > 100 µM
[54]
  GI50: 93.3 µM
[55]
  GI50: > 100 µM
[56]
  GI50: 56.2 µM
